Active and inactive are the calls of the source. The calls are words filed in the database; no cut-off is given here.
Legend:
[1] = target: T1, Ubiquitin carboxyl-terminal hydrolase 7 (Homo sapiens, UniProt Q93009); assay: Inhibition of recombinant USP7 catalytic domain (unknown origin) using UbA10 as substrate incubated with substrate for 75 mins followed by compound addition and measured after 1 hr by TR-FRET assay relative to control; design: concentration or dose not given beside the values
Outline: (§1)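 TR-FRET deubiquitinase assay. The recombinant USP7 catalytic domain was mixed with compound (from 2.5 mM DMSO stocks) in 50 mM HEPES pH 7.5 with 0.01% Triton X-100 for 10 min at 25 °C. The substrate was GST- and biotin-tagged Ub-A10, incubated for 75 min at 37 °C. Streptavidin-d2/anti-GST-Eu detection reagents were then added for 1 h at 25 °C and the signal read at […]/em 665 nm. IC50 came from regression.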
Target sequence in this assay (Q93009 whole entry, looked up, the tested form may be a part): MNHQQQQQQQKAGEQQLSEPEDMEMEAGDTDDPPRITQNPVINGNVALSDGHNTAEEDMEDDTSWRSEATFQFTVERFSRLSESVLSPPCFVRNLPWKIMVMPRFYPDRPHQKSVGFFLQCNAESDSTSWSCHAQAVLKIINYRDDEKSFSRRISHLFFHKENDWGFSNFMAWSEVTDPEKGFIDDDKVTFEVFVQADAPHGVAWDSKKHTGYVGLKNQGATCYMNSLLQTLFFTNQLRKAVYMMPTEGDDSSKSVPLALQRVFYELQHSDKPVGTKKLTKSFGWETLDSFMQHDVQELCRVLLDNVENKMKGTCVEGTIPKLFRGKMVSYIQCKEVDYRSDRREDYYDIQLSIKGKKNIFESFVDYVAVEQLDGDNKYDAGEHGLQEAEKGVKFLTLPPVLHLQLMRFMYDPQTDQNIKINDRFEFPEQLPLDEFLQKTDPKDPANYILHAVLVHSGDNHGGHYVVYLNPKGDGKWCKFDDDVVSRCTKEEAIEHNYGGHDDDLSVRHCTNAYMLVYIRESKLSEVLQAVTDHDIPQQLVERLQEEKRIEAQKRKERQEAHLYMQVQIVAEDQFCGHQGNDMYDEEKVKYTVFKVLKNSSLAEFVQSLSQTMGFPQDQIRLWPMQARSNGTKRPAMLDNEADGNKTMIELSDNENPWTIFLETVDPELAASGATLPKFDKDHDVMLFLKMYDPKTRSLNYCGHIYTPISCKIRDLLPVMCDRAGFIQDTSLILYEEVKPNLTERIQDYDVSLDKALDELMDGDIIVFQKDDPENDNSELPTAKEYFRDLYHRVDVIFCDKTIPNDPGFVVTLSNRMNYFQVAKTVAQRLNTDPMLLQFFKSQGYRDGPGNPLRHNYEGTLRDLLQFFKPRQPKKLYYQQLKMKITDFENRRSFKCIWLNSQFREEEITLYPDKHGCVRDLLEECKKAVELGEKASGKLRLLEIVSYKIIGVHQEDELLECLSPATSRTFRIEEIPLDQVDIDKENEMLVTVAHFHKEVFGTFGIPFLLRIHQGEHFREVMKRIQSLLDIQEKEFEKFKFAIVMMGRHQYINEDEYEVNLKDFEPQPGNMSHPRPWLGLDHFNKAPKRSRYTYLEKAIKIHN

MGC-803 [2] = assay: Cytotoxicity against human MGC-803 cells incubated for 4 hrs by MTT assay; assay type: functional, cell-based; details: for IC50: MGC-803, 4 h
Outline: (§2)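 MTT assay. Compounds were dissolved in DMSO and tested at […] in triplicate. Cells were incubated with MTT at 37 °C for 4 h, the medium was replaced with DMSO, and absorbance was read at 490 nm. IC50 values came from regression.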

BGC-823 [3] = assay: Cytotoxicity against human BGC-823 cells incubated for 4 hrs by MTT assay; assay type: functional, cell-based; outline: as §2
[4] = target: T1, Ubiquitin carboxyl-terminal hydrolase 7; assay: Inhibition of recombinant USP7 catalytic domain (unknown origin) using UbA10 as substrate incubated with substrate for 75 mins followed by compound addition and measured after 1 hr by TR-FRET assay; outline: as §1
Target sequence in this assay (Q93009 whole entry, the tested form may be a part): as the sequence (Q93009 whole entry, looked up, the tested form may be a part) above

BGC-823 [5] = assay: Cytotoxicity against human BGC-823 cells at 50 uM incubated for 4 hrs by MTT assay relative to control; assay type: functional
[6] = target: T1, Ubiquitin carboxyl-terminal hydrolase 7; assay: Inhibition of USP7 in human BGC-823 cells assessed as upregulation of p21 protein expression by Western blot analysis; assay type: cell-based
Target sequence in this assay (Q93009 whole entry, looked up, the tested form may be a part): as above

MGC-803 [7] = assay: Cytotoxicity against human MGC-803 cells at 50 uM incubated for 4 hrs by MTT assay relative to control; assay type: functional
MGC-803 [8] = assay: Inhibition of colony formation in human MGC-803 cells after 7 days by crystal violet staining based assay; assay type: functional, cell-based; details: time 7.0 day
Outline: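 Clonogenic assay: MGC-803 cells in log phase were seeded at 200 cells per well, allowed to attach for 12 h at 37 °C in 5% CO2, then exposed to the indicated concentrations or to DMSO for 7 days. Colonies were fixed with 4% paraformaldehyde and stained with 0.1% crystal violet for 15 min.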

MGC-803 [9] = assay: Induction of cell cycle arrest in human MGC-803 cells assessed as accumulation of cells at G0/G1 phase incubated for 72 hrs by propidium iodide staining based flow cytometry; assay type: functional
Outline: (§3)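 Cell cycle: MGC-803 cells were treated with various compound concentrations for 72 h, harvested, washed in PBS at 4 °C, and stained with a commercial PI cell-cycle kit following its instructions. DNA content was analysed by flow cytometry.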

MGC-803 [10] = assay: Induction of cell cycle arrest in human MGC-803 cells assessed as accumulation of cells at S phase incubated for 72 hrs by propidium iodide staining based flow cytometry; assay type: functional; outline: as §3
[11] = target: T1, Ubiquitin carboxyl-terminal hydrolase 7; assay: Inhibition of USP7 in human MGC-803 cells assessed as decrease in MDM2 protein level by Western blot analysis; assay type: cell-based; details: time 0.5-7 hrs, TDE = time-dependent effect
Target sequence in this assay (Q93009 whole entry, looked up, the tested form may be a part): as above

[12] = target: T1, Ubiquitin carboxyl-terminal hydrolase 7; assay: Inhibition of N-terminal His-FLAG-tagged human USP7 (2 to 1102 residues) expressed in baculovirus infected Sf9 cells using Ub-AMC as substrate preincubated with enzyme for 40 mins followed by substrate addition for 30 mins by fluorescence plate reader analysis
Outline: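 USP7 activity with a commercial Ub-AMC inhibitor screening kit. Compound working solutions were made in 1X buffer containing 6.5 mM DTT. USP7 was added and preincubated for 40 min at 25 °C. Ub-AMC, diluted 800-fold, was added for 30 min at 25 °C. Fluorescence was read at ex 360/em 460 nm, and IC50 came from regression.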
Target sequence in this assay (Q93009 whole entry, the tested form may be a part): as the sequence (Q93009 whole entry, looked up, the tested form may be a part) above

[13] = target: T1, Ubiquitin carboxyl-terminal hydrolase 7; assay: Inhibition of USP7 in human MGC-803 cells assessed as increase in p21 expression level at 2.5 to 10 uM by Western blot analysis; assay type: cell-based; details: dose 2.5-10 µM
Target sequence in this assay (Q93009 whole entry, looked up, the tested form may be a part): as above

[14] = target: T1, Ubiquitin carboxyl-terminal hydrolase 7; assay: Binding affinity to recombinant USP7 (208 to 560 residues) (unknown origin) assessed as dissociation constant by biolayer interferometry
Target sequence in this assay (Q93009 whole entry, the tested form may be a part): as the sequence (Q93009 whole entry, looked up, the tested form may be a part) above

[15] = target: T1, Ubiquitin carboxyl-terminal hydrolase 7; assay: Inhibition of USP7 in human MGC-803 cells assessed as increase in p53 expression level at 2.5 to 10 uM by Western blot analysis; assay type: cell-based; details: dose 2.5-10 µM
Target sequence in this assay (Q93009 whole entry, looked up, the tested form may be a part): as above

Work on O=C(/C=C/c1ccccc1)N1CCC(O)(Cn2cnc3cc(Cl)ccc3c2=O)CC1 yielded an inhibition [1] of 32.6%.

With O=C(COc1cccc2ccccc12)N1CCC(O)(Cn2cnc3cc(Cl)ccc3c2=O)CC1 the Activity (MGC-803 [2]) was “Active”, the Activity (BGC-823 [3]) was “Active” and the inhibition [1] was 9.83%.

Work on O=C(c1ccccn1)N1CCC(O)(Cn2cnc3cc(Cl)ccc3c2=O)CC1 yielded an IC50 [4] greater than 50 µM and an inhibition [1] of less than 50%.

O=C(CCc1ccccc1)N1CCC(O)(Cn2cnc3cc(NCCO)ccc3c2=O)CC1 showed an IC50 [4] of 16.4 µM.

Nc1cc(Cl)ccc1C(=O)N1CCC(O)(Cn2cnc3cc(Cl)ccc3c2=O)CC1 was tested, and the Activity (MGC-803 [2]) was “Active” and the inhibition [1] was 46.5%.

O=C(c1ccccc1[N+](=O)[O-])N1CCC(O)(Cn2cnc3cc(Cl)ccc3c2=O)CC1 gave an inhibition [1] of 4.29%.

In the case of O=C(COc1ccccc1)N1CCC(O)(Cn2cnc3cc(Cl)ccc3c2=O)CC1, the inhibition [1] is reported as 22.7%.

Work on O=C(c1cccnc1)N1CCC(O)(Cn2cnc3cc(Cl)ccc3c2=O)CC1 yielded an IC50 [4] greater than 50 µM and an inhibition [1] of less than 50%.

With Cc1ccc(S(=O)(=O)N2CCC(O)(Cn3cnc4cc(Cl)ccc4c3=O)CC2)cc1 the inhibition [1] was 0.8%.

For Nc1cc(Br)ccc1C(=O)N1CCC(O)(Cn2cnc3cc(Cl)ccc3c2=O)CC1, the IC50 (MGC-803 [2]) was 30 µM, the IC50 [4] was 46.3 µM and the Activity (BGC-823 [3]) was “Active”. For the same molecule, the inhibition at 50 µM (BGC-823 [5]) was 52%.

O=C(CCc1ccccc1)N1CCC(O)(Cn2cnc3cc(NCc4ccco4)ccc3c2=O)CC1 gave an IC50 [4] of 9.8 µM.

For CN(C)CCNc1ccc2c(=O)n(CC3(O)CCN(C(=O)CCc4ccccc4)CC3)cnc2c1, the inhibition [6] was “Dose-Dependent Effect” and the IC50 [4] was 5.98 µM.

In the case of O=C(CCc1ccccc1)N1CCC(O)(Cn2cnc3cc(Cl)ccc3c2=O)CC1, the Activity (MGC-803 [2]) is reported as “inactive”, the IC50 [4] is reported as 23.1 µM and the Activity (BGC-823 [3]) is reported as “inactive”. The inhibition at 50 µM (BGC-823 [5]) was 8.45% and the inhibition at 50 µM (MGC-803 [7]) was 31.4%.

With O=C(c1cccc(Cl)c1Cl)N1CCC(O)(Cn2cnc3cc(Cl)ccc3c2=O)CC1 the Activity (MGC-803 [2]) was “Active”.

O=C(Cc1ccc(C(F)(F)F)cc1)N1CCC(O)(Cn2cnc3cc(Cl)ccc3c2=O)CC1 was tested, and the IC50 [4] was greater than 50 µM.

Work on O=C(c1ccc([N+](=O)[O-])cc1)N1CCC(O)(Cn2cnc3cc(Cl)ccc3c2=O)CC1 yielded an inhibition [1] of 58.3%.

In the case of O=C(CCc1ccccc1)N1CCC(O)(Cn2cnc3cc(NCCN4CCCCC4)ccc3c2=O)CC1, the IC50 [4] is reported as 37 µM.

In the case of O=C(CCc1ccccc1)N1CCC(O)(Cn2cnc3cc(NCCN4CCCC4)ccc3c2=O)CC1, the inhibition (MGC-803 [8]) is reported as “Active”, the Activity (MGC-803 [9]) is reported as “Active” and the Activity (MGC-803 [10]) is reported as “Active”. For the same molecule, the inhibition [11] was “Tde”, the IC50 [12] was 5.05 µM and the IC50 [4] was 4.86 µM. The inhibition at 50 µM (BGC-823 [5]) was 28.4%, the inhibition [13] was “Active” and the Kd [14] was 77 µM. For the same molecule, the inhibition at 50 µM (MGC-803 [7]) was 31% and the inhibition [15] was “Active”.

In the case of O=C(c1ccc(O)cc1)N1CCC(O)(Cn2cnc3cc(Cl)ccc3c2=O)CC1, the Activity (MGC-803 [2]) is reported as “Active” and the Activity (BGC-823 [3]) is reported as “Active”.

Work on CC(CC(=O)N1CCC(O)(Cn2cnc3cc(Cl)ccc3c2=O)CC1)c1ccccc1 (stereo not given) yielded an IC50 [4] of 6.79 µM.

O=C(Cc1cccc2ccccc12)N1CCC(O)(Cn2cnc3cc(Cl)ccc3c2=O)CC1 showed an IC50 [4] greater than 50 µM.

O=C(CCc1ccccc1)N1CCC(O)(Cn2cnc3cc(NCc4ccccc4Cl)ccc3c2=O)CC1 gave an IC50 (MGC-803 [2]) of 29.7 µM, an IC50 (BGC-823 [3]; BGC-823, 4 h) of 43.1 µM and an inhibition at 50 µM (BGC-823 [5]) of 58.2%. For the same molecule, the inhibition [1] was 49.1% and the inhibition at 50 µM (MGC-803 [7]) was 86.7%.

For CC(CC(=O)N1CCC(O)(Cn2cnc3cc(NCCN(C)C)ccc3c2=O)CC1)c1ccccc1 (stereo not given), the inhibition [6] was “Dose-Dependent Effect”, the IC50 [12] was 0.595 µM and the IC50 [4] was 1.54 µM.

For CC(CC(=O)N1CCC(O)(Cn2cnc3cc(NCCN4CCCC4)ccc3c2=O)CC1)c1ccccc1 (stereo not given), the inhibition [6] was “Dose-Dependent Effect”.

In the case of O=C(CCc1ccccc1)N1CCC(O)(Cn2cnc3cc(NCCc4ccccc4)ccc3c2=O)CC1, the IC50 (MGC-803 [2]) is reported as 32.1 µM, the IC50 [4] is reported as 15.3 µM and the Activity (BGC-823 [3]) is reported as “Active”. It also gave an inhibition at 50 µM (BGC-823 [5]) of 54%.

Work on O=C(c1ccccc1)N1CCC(O)(Cn2cnc3cc(Cl)ccc3c2=O)CC1 yielded an inhibition [1] of 18.6%.

O=C(CCc1ccccc1)N1CCC(O)(Cn2cnc3cc(Br)ccc3c2=O)CC1 gave an IC50 [4] of 27.4 µM.

O=C(c1cccc(Br)c1)N1CCC(O)(Cn2cnc3cc(Cl)ccc3c2=O)CC1 showed an inhibition [1] of 42.2%.

For COc1ccccc1CNc1ccc2c(=O)n(CC3(O)CCN(C(=O)CCc4ccccc4)CC3)cnc2c1, the inhibition [1] was 45.9%.

In the case of O=C(CCc1ccccc1)N1CCC(O)(Cn2cnc3cc(NCc4ccc(Cl)cc4)ccc3c2=O)CC1, the inhibition [1] is reported as 49.9%.

O=C(c1ccc[nH]1)N1CCC(O)(Cn2cnc3cc(Cl)ccc3c2=O)CC1 was tested, and the IC50 [4] was greater than 50 µM and the inhibition [1] was less than 50%.
